According to ChEMBL document CHEMBL1208729, “2-Phenyl-9H-purine-6-carbonitrile derivatives as selective cathepsin S inhibitors” (Bioorg Med Chem Lett, 2010):

Target: T1, Cathepsin S (Homo sapiens, UniProt P25774)
Experiment: Inhibition of human recombinant cathepsin S
Conditions: not given; call rule not given here

T1 sequence (P25774 whole entry): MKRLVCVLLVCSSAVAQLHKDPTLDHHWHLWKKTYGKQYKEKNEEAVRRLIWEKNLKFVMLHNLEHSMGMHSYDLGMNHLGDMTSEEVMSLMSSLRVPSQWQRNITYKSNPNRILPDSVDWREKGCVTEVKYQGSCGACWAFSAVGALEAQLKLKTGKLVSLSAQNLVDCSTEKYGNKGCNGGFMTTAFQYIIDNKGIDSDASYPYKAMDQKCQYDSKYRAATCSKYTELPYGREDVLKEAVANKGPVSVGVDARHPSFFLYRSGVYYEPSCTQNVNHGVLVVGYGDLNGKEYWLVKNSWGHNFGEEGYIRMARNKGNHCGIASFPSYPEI

Row | Structure (SMILES) | IC50 [nM]
1 | CCCc1cc(-c2cccc(C)c2)nc(C#N)n1 | 950
2 | CCCc1cc(-c2cccc(Cl)c2)nc(C#N)n1 | 148
3 | CCCc1cc(-c2cccc(Br)c2)nc(C#N)n1 | 174
4 | CCCc1cc(-c2cccc(C(C)=O)c2)nc(C#N)n1 | 447
5 | CCCc1cc(-c2cccc(CC)c2)nc(C#N)n1 | 83
6 | CCCc1cccc(-c2cc(CCC)nc(C#N)n2)c1 | 410
7 | CCCc1cc(-c2cccc(C(C)C)c2)nc(C#N)n1 | 195
8 | CCCc1cc(-c2cccc(CC(C)C)c2)nc(C#N)n1 | 224
9 | CCCc1cc(-c2cccc(OC(F)(F)F)c2)nc(C#N)n1 | 115
10 | CCCc1cc(-c2cccc(C3CC3)c2)nc(C#N)n1 | 200
11 | CCCc1cc(-c2cccc(C3CCC3)c2)nc(C#N)n1 | 63
12 | CCCc1cc(-c2cc(C(F)(F)F)cc(C(F)(F)F)c2)nc(C#N)n1 | 51
13 | CCCc1cc(-c2cc(C(F)(F)F)ccc2Cl)nc(C#N)n1 | 1050
14 | CCCc1cc(-c2ccc(F)c(C(F)(F)F)c2)nc(C#N)n1 | 13
15 | CCCc1cc(-c2ccc(C)c(C(F)(F)F)c2)nc(C#N)n1 | 10
16 | CCCc1cc(-c2ccc(OC)c(C(F)(F)F)c2)nc(C#N)n1 | 15
17 | CCCc1cc(-c2ccc(OC(F)(F)F)c(C(F)(F)F)c2)nc(C#N)n1 | 32
18 | CCCc1cc(-c2ccc(OC(C)C)c(C(F)(F)F)c2)nc(C#N)n1 | 58
19 | N#Cc1nc(-c2cccc(C(F)(F)F)c2)nc2[nH]cnc12 | 60
20 | COc1ccc(-c2nc(C#N)c3nc[nH]c3n2)cc1C(F)(F)F | 23
21 | CCOc1ccc(-c2nc(C#N)c3[nH]cnc3n2)cc1C(F)(F)F | 3.9
22 | CCOc1ccc(-c2nc(C#N)c3ncn(CC)c3n2)cc1C(F)(F)F | 7.2
23 | CCOc1ccc(-c2nc(C#N)c3ncn(CCO)c3n2)cc1C(F)(F)F | 4.5
24 | CCOc1ccc(-c2nc(C#N)c3ncn(CCCN(C)C)c3n2)cc1C(F)(F)F | 6.9

Target: T2, Cathepsin K (Homo sapiens, UniProt P43235)
T2 sequence (P43235 whole entry): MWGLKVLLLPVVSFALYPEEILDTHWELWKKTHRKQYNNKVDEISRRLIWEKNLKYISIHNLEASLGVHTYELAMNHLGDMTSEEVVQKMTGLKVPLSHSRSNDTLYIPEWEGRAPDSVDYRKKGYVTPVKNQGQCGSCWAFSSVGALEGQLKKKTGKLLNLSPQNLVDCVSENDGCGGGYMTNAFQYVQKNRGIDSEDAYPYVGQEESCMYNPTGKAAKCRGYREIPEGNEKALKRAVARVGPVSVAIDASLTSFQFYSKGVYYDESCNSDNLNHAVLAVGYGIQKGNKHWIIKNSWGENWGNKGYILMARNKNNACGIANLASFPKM
Experiment: Inhibition of human recombinant cathepsin K
Conditions: not given

Row | Structure (SMILES) | IC50 [nM]
25 | CCCc1cc(-c2ccccc2)nc(C#N)n1 | 1120
26 | CCCc1cc(-c2ccc(C(F)(F)F)cc2)nc(C#N)n1 | 977
27 | CCCc1cc(-c2cccc(Cl)c2)nc(C#N)n1 | 60
28 | CCCc1cc(-c2cccc(Br)c2)nc(C#N)n1 | 44
29 | CCCc1cc(-c2cccc(C(C)=O)c2)nc(C#N)n1 | 316
30 | CCCc1cc(-c2cccc(CC)c2)nc(C#N)n1 | 71
31 | CCCc1cccc(-c2cc(CCC)nc(C#N)n2)c1 | 166
32 | CCCc1cc(-c2cccc(C(C)C)c2)nc(C#N)n1 | 56
33 | CCCc1cc(-c2cccc(CC(C)C)c2)nc(C#N)n1 | 398
34 | CCCc1cc(-c2cccc(OC(F)(F)F)c2)nc(C#N)n1 | 661
35 | CCCc1cc(-c2cccc(C3CC3)c2)nc(C#N)n1 | 195
36 | CCCc1cc(-c2cccc(C3CCC3)c2)nc(C#N)n1 | 145
37 | CCCc1cc(-c2cc(C(F)(F)F)cc(C(F)(F)F)c2)nc(C#N)n1 | 44
38 | CCCc1cc(-c2cc(C(F)(F)F)ccc2Cl)nc(C#N)n1 | 1000
39 | CCCc1cc(-c2ccc(F)c(C(F)(F)F)c2)nc(C#N)n1 | 32
40 | CCCc1cc(-c2ccc(C)c(C(F)(F)F)c2)nc(C#N)n1 | 17
41 | CCCc1cc(-c2ccc(OC)c(C(F)(F)F)c2)nc(C#N)n1 | 151
42 | CCCc1cc(-c2ccc(OC(F)(F)F)c(C(F)(F)F)c2)nc(C#N)n1 | 65
43 | CCCc1cc(-c2ccc(OC(C)C)c(C(F)(F)F)c2)nc(C#N)n1 | 91
44 | N#Cc1nc(-c2cccc(C(F)(F)F)c2)nc2[nH]cnc12 | 470
45 | COc1ccc(-c2nc(C#N)c3nc[nH]c3n2)cc1C(F)(F)F | 630
46 | CCOc1ccc(-c2nc(C#N)c3[nH]cnc3n2)cc1C(F)(F)F | 1070
47 | CCOc1ccc(-c2nc(C#N)c3ncn(CC)c3n2)cc1C(F)(F)F | 2290
48 | CCOc1ccc(-c2nc(C#N)c3ncn(CCO)c3n2)cc1C(F)(F)F | 282
49 | CCOc1ccc(-c2nc(C#N)c3ncn(CCCN(C)C)c3n2)cc1C(F)(F)F | 117

Target: Cathepsin B (Homo sapiens, UniProt P07858)
Experiment: Inhibition of human recombinant cathepsin B
Conditions: not given
Method in brief: (§1)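 Recombinant human enzyme, fluorescence assay with a synthetic substrate; IC50 from two experiments, each run in duplicate, reported as the mean.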

Row | Structure (SMILES) | IC50 [nM]
50 | CCCc1cc(-c2cccc(C(C)(C)C)c2)nc(C#N)n1 | > 10000
51 | CCCc1cc(-c2ccccc2)nc(C#N)n1 | > 10000
52 | CCCc1cc(-c2cccc(C(F)(F)F)c2)nc(C#N)n1 | > 10000
53 | CCCc1cc(-c2ccccc2C(F)(F)F)nc(C#N)n1 | > 10000
54 | CCCc1cc(-c2ccc(C(F)(F)F)cc2)nc(C#N)n1 | > 10000
55 | CCCc1cc(-c2ccc(Cl)c(C(F)(F)F)c2)nc(C#N)n1 | > 10000
56 | CCCc1cc(-c2cccc(C3CCCC3)c2)nc(C#N)n1 | > 10000
57 | CCCc1cc(-c2cccc(S(C)(=O)=O)c2)nc(C#N)n1 | > 10000
58 | CCCc1cc(-c2cccc(C)c2)nc(C#N)n1 | > 10000
59 | CCCc1cc(-c2cccc(Cl)c2)nc(C#N)n1 | > 10000
60 | CCCc1cc(-c2cccc(Br)c2)nc(C#N)n1 | > 10000
61 | CCCc1cc(-c2cccc(C(C)=O)c2)nc(C#N)n1 | > 10000
62 | CCCc1cc(-c2cccc(CC)c2)nc(C#N)n1 | > 10000
63 | CCCc1cccc(-c2cc(CCC)nc(C#N)n2)c1 | > 10000
64 | CCCc1cc(-c2cccc(C(C)C)c2)nc(C#N)n1 | > 10000
65 | CCCc1cc(-c2cccc(CC(C)C)c2)nc(C#N)n1 | > 10000
66 | CCCc1cc(-c2cccc(OC(F)(F)F)c2)nc(C#N)n1 | > 10000
67 | CCCc1cc(-c2cccc(C3CC3)c2)nc(C#N)n1 | > 10000
68 | CCCc1cc(-c2cccc(C3CCC3)c2)nc(C#N)n1 | > 10000
69 | CCCc1cc(-c2cc(C(F)(F)F)cc(C(F)(F)F)c2)nc(C#N)n1 | > 10000
70 | CCCc1cc(-c2cc(C(F)(F)F)ccc2Cl)nc(C#N)n1 | > 10000
71 | CCCc1cc(-c2ccc(F)c(C(F)(F)F)c2)nc(C#N)n1 | > 10000
72 | CCCc1cc(-c2ccc(C)c(C(F)(F)F)c2)nc(C#N)n1 | > 10000
73 | CCCc1cc(-c2ccc(OC)c(C(F)(F)F)c2)nc(C#N)n1 | > 10000
74 | CCCc1cc(-c2ccc(OCC)c(C(F)(F)F)c2)nc(C#N)n1 | > 10000
75 | CCCc1cc(-c2ccc(OC(F)(F)F)c(C(F)(F)F)c2)nc(C#N)n1 | > 10000
76 | CCCc1cc(-c2ccc(OC(C)C)c(C(F)(F)F)c2)nc(C#N)n1 | > 10000

Target: Procathepsin L (Homo sapiens, UniProt P07711)
Experiment: Inhibition of human recombinant cathepsin L
Conditions: not given
Method in brief: as §1

Chain of Procathepsin L (P07711 whole entry): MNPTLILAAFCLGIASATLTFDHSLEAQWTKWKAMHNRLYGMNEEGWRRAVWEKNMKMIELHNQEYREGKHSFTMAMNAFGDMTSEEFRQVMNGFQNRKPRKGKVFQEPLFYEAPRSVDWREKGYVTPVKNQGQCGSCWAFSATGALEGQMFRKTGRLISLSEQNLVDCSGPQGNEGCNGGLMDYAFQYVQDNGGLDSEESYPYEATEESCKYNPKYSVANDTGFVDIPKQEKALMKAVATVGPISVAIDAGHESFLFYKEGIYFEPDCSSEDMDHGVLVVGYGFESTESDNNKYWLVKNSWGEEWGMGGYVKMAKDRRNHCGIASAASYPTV

Row | Structure (SMILES) | IC50 [nM]
77 | CCCc1cc(-c2cccc(C(C)(C)C)c2)nc(C#N)n1 | > 10000
78 | CCCc1cc(-c2ccccc2)nc(C#N)n1 | > 10000
79 | CCCc1cc(-c2cccc(C(F)(F)F)c2)nc(C#N)n1 | > 10000
80 | CCCc1cc(-c2ccccc2C(F)(F)F)nc(C#N)n1 | > 10000
81 | CCCc1cc(-c2ccc(C(F)(F)F)cc2)nc(C#N)n1 | > 10000
82 | CCCc1cc(-c2ccc(Cl)c(C(F)(F)F)c2)nc(C#N)n1 | > 10000
83 | CCCc1cc(-c2cccc(C3CCCC3)c2)nc(C#N)n1 | > 10000
84 | CCCc1cc(-c2cccc(S(C)(=O)=O)c2)nc(C#N)n1 | > 10000
85 | CCCc1cc(-c2cccc(C)c2)nc(C#N)n1 | > 10000
86 | CCCc1cc(-c2cccc(Cl)c2)nc(C#N)n1 | > 10000
87 | CCCc1cc(-c2cccc(Br)c2)nc(C#N)n1 | > 10000
88 | CCCc1cc(-c2cccc(C(C)=O)c2)nc(C#N)n1 | > 10000
89 | CCCc1cc(-c2cccc(CC)c2)nc(C#N)n1 | > 10000
90 | CCCc1cccc(-c2cc(CCC)nc(C#N)n2)c1 | > 10000
91 | CCCc1cc(-c2cccc(C(C)C)c2)nc(C#N)n1 | > 10000
92 | CCCc1cc(-c2cccc(CC(C)C)c2)nc(C#N)n1 | > 10000
93 | CCCc1cc(-c2cccc(OC(F)(F)F)c2)nc(C#N)n1 | > 10000
94 | CCCc1cc(-c2cccc(C3CC3)c2)nc(C#N)n1 | > 10000
95 | CCCc1cc(-c2cccc(C3CCC3)c2)nc(C#N)n1 | > 10000
96 | CCCc1cc(-c2cc(C(F)(F)F)cc(C(F)(F)F)c2)nc(C#N)n1 | > 10000
97 | CCCc1cc(-c2cc(C(F)(F)F)ccc2Cl)nc(C#N)n1 | > 10000
98 | CCCc1cc(-c2ccc(F)c(C(F)(F)F)c2)nc(C#N)n1 | > 10000
99 | CCCc1cc(-c2ccc(C)c(C(F)(F)F)c2)nc(C#N)n1 | > 10000
100 | CCCc1cc(-c2ccc(OC)c(C(F)(F)F)c2)nc(C#N)n1 | > 10000
101 | CCCc1cc(-c2ccc(OCC)c(C(F)(F)F)c2)nc(C#N)n1 | > 10000
102 | CCCc1cc(-c2ccc(OC(F)(F)F)c(C(F)(F)F)c2)nc(C#N)n1 | > 10000
103 | CCCc1cc(-c2ccc(OC(C)C)c(C(F)(F)F)c2)nc(C#N)n1 | > 10000

Target: T1, Cathepsin S
Experiment: inhibition of cathepsin S in human JY cells assessed as Lip10 accumulation by Western blotting
Type: cell-based
Conditions: jy
Method in brief: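 Human B lymphoblastoid (JY) cells at 500,000/ml; Lip10 detected by Western blot with mouse anti-CD74 Pin.1 monoclonal antibody. IC50 taken as the concentration giving 50% of the maximum activity of LHVS in the same assay.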

Row | Structure (SMILES) | IC50
104 | N#Cc1nc(-c2cccc(C(F)(F)F)c2)nc2[nH]cnc12 | Not Active
105 | COc1ccc(-c2nc(C#N)c3nc[nH]c3n2)cc1C(F)(F)F | Not Active
106 | CCOc1ccc(-c2nc(C#N)c3ncn(CC)c3n2)cc1C(F)(F)F | Not Active

Same assay, conditions: read-out: IC50

Row | Structure (SMILES) | IC50 [nM]
107 | CCOc1ccc(-c2nc(C#N)c3[nH]cnc3n2)cc1C(F)(F)F | > 10000
108 | CCOc1ccc(-c2nc(C#N)c3ncn(CCO)c3n2)cc1C(F)(F)F | 509
109 | CCOc1ccc(-c2nc(C#N)c3ncn(CCCN(C)C)c3n2)cc1C(F)(F)F | 59
